The list is not random: actives were taken first. Their share in the collection is about 1.3%.
CASP6 VEID inh = inhibitors of human caspase-6; purified caspase-6, Z-VEID-R110 cleavage fluorescence; 0.53% of 350,000 active; inhibition, % at 12.5 µM; AID 686996;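 active = mean inhibition across replicates at least about 35%, with every replicate also reaching that limit, limit read from the data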
S100A4 inh HTS = inhibitors of human S100A4 binding to myosin IIA peptide; P26447; S100A4/TAMRA-MyoIIA peptide fluorescence polarization; inhibition, % at 10.7 µM; 0.14% of 360,000 active;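 active = mean inhibition of at least 70% across replicates, with every replicate also reaching that level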
Target sequence (P26447 whole entry, looked up): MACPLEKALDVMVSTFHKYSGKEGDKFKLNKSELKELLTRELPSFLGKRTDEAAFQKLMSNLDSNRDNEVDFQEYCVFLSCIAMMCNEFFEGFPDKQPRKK
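Compound dosing: one dose per compound; test system: human S100A4 monomer with TAMRA-labelled myosin IIA peptide; probe or stimulus: TAMRA-labelled myosin IIA heavy-chain peptide probe, 5 nM; medium: HEPES buffer with Ca2+, pH 7.2; schedule: 5 min incubation before reading; benchmarks: neutral control DMSO, positive control TFP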
RAD54 branch = blocks human RAD54 Holliday junction branch migration. Q92698. FAM/BHQ fluorescence. inhibition, % at 10.4 µM. 0.14% of 360,000 active;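 active = mean normalized replicate activity at least 40 and at least half of replicates scoring 40 or more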;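 also: inhibitors cause a drop in the FAM fluorescence signal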
Xi reactivation = X-chromosome reactivation activator; XiGFP mouse fibroblasts, % GFP-positive cells imaging, 3 d; cells co-treated with 5-aza-dC sensitizer; scaled so ellipticine positive control = 100%; activation, % at 7.58 µM; 0.055% of 360,000 active; AID 743238;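 active = mean normalized replicate activation at least 10% and every replicate at or above 10%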
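Assay system: SV40-immortalized XiGFP fibroblast cells, line 68-5-11; buffer or medium: DMEM plus 5-aza-dC sensitizer; compound: one concentration, pinned; timing: compounds 3 days, fix/stain 15 min at room temperature; benchmarks: positive control ellipticine, 6 µM final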
AF4-AF9 inh = MLL-AF4/AF9 protein interaction inhibition | inhibition, % at 10 µM | 0.47% of 350,000 active | AlphaScreen, biotin-AF4 peptide binding to FLAG-AF9 | AID 651704 | P42568;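 active = every replicate reaching a set inhibition limit, whatever the replicate mean, cut at about 25% in these data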
Target sequence (P42568 whole entry, looked up): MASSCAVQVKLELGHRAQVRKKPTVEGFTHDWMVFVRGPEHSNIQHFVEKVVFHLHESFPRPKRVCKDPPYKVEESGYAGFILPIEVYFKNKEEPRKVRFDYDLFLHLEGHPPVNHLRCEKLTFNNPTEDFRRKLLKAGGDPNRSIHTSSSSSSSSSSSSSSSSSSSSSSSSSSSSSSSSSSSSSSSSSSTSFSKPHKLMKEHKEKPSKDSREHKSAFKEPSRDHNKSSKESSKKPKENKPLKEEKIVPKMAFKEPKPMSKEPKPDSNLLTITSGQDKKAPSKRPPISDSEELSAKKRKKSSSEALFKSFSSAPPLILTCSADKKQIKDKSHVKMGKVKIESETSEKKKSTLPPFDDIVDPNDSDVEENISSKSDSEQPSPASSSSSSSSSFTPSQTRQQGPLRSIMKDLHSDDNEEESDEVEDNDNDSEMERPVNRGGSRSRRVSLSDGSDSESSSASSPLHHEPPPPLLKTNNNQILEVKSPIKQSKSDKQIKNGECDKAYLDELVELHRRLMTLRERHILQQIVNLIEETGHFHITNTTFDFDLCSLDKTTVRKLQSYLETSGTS
RAD52 anneal inh = blocks human RAD52 DNA annealing | 0.46% of 360,000 active | inhibition, % at 18.7 µM | P43351 | recombinant RAD52 DNA annealing, FRET fluorescence;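 active = every replicate showing at least 50% inhibition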
Numbers stand for hits.

`O=C(C[C@H]1CC[C@H]2[C@@H](COC[C@@H](O)CN2Cc2cccc(F)c2)O1)NCCc1ccncc1` gave CASP6 VEID inh inactive, S100A4 inh HTS inactive, RAD54 branch inactive, Xi reactivation inactive, AF4-AF9 inh inactive and RAD52 anneal inh inactive.
`CCC(/C=C1\Sc2ccc(OC)cc2N1CC)=C\c1sc2ccc(OC)cc2[n+]1CCCS(=O)(=O)[O-]` gave CASP6 VEID inh inactive, S100A4 inh HTS 98.9, RAD54 branch inactive, Xi reactivation inactive, AF4-AF9 inh inactive and RAD52 anneal inh inactive.
Cc1ccn2c(=O)nc(SCC(=O)N3CCCC3)nc2c1 was read as CASP6 VEID inh inactive, S100A4 inh HTS inactive, RAD54 branch inactive, Xi reactivation inactive, AF4-AF9 inh inactive and RAD52 anneal inh inactive.
For COc1ccc(C(=O)c2sc3nc(C)cc(-c4cccs4)c3c2N)cc1OC the results were CASP6 VEID inh inactive, S100A4 inh HTS inactive, RAD54 branch inactive, Xi reactivation 25, AF4-AF9 inh inactive and RAD52 anneal inh inactive.
Screening O=C1Cc2ccccc2C(=O)N1Nc1ccccc1 returned CASP6 VEID inh 49, S100A4 inh HTS inactive, Xi reactivation inactive, AF4-AF9 inh inactive and RAD52 anneal inh inactive.
`O=C(O)COc1ccc(/C=N/NC(=O)c2ccc(-c3csc(Nc4ccc(Cl)cc4)n3)cc2)cc1` gave CASP6 VEID inh inactive, S100A4 inh HTS inactive, RAD54 branch inactive, Xi reactivation inactive, AF4-AF9 inh inactive and RAD52 anneal inh inactive.
Nc1c(C(=O)NCCN2CCOCC2)c2nc3ccccc3nc2n1CCc1ccccc1 was read as RAD54 branch inactive.
For O=C(C[C@H]1CC[C@@H](NS(=O)(=O)c2ccc(F)cc2)[C@@H](CO)O1)NCc1ccncn1 the results were CASP6 VEID inh inactive, S100A4 inh HTS inactive, RAD54 branch inactive, Xi reactivation inactive, AF4-AF9 inh inactive and RAD52 anneal inh inactive.
`Oc1ccc(/C=N/n2c(-c3ccccc3)n[nH]c2=S)cc1Br` gave CASP6 VEID inh 51.9, S100A4 inh HTS inactive, RAD54 branch inactive, Xi reactivation inactive, AF4-AF9 inh inactive and RAD52 anneal inh inactive.
For CN1C(=O)C(N=Nc2ccc([N+](=O)[O-])cc2)SC1=S (stereo not given) the results were CASP6 VEID inh inactive, S100A4 inh HTS inactive, RAD54 branch inactive, Xi reactivation inactive, AF4-AF9 inh 44 and RAD52 anneal inh inactive.
For O=C1ON=C(c2ccccc2)/C1=C\c1ccco1 the results were CASP6 VEID inh 35.9, S100A4 inh HTS inactive, RAD54 branch inactive, Xi reactivation inactive, AF4-AF9 inh inactive and RAD52 anneal inh inactive.
C[C@@H]1CCCCO[C@H](CN(C)C(=O)C2CCCCC2)[C@H](C)CN([C@@H](C)CO)C(=O)c2cc(NC(=O)Cc3ccccc3)ccc2O1 was read as CASP6 VEID inh inactive, S100A4 inh HTS inactive, RAD54 branch inactive, Xi reactivation inactive, AF4-AF9 inh inactive and RAD52 anneal inh inactive.
`O=C(O)C[C@H]1CC[C@H]2[C@@H](COC[C@H](O)CN2S(=O)(=O)c2ccc(Oc3ccccc3)cc2)O1` gave CASP6 VEID inh 39.9, S100A4 inh HTS inactive, RAD54 branch inactive, Xi reactivation inactive, AF4-AF9 inh inactive and RAD52 anneal inh inactive.
`Cc1ccc(S(=O)(=O)N(C)C[C@@H]2Oc3ccc(NC(=O)Cc4cn(C)c5ccccc45)cc3CC(=O)N([C@H](C)CO)C[C@@H]2C)cc1` gave CASP6 VEID inh inactive, S100A4 inh HTS inactive, RAD54 branch inactive, Xi reactivation inactive, AF4-AF9 inh inactive and RAD52 anneal inh inactive.
Screening CN(C)c1ccc(N=Nc2ccc(S(N)(=O)=O)cc2)cc1 returned CASP6 VEID inh inactive, S100A4 inh HTS inactive, RAD54 branch inactive, Xi reactivation inactive, AF4-AF9 inh inactive and RAD52 anneal inh inactive.
`O=C(O)c1cc(S(=O)(=O)Nc2ccc3cn[nH]c3c2)ccc1O` gave CASP6 VEID inh 60, S100A4 inh HTS inactive, RAD54 branch inactive, Xi reactivation inactive, AF4-AF9 inh inactive and RAD52 anneal inh inactive.
`CC1CCN(CC(O)CN2c3ccccc3Sc3ccccc32)CC1` (stereo not given) gave RAD54 branch inactive.
`NC(COCc1ccccc1)c1csc(Nc2nncc3ccccc23)n1` (stereo not given) gave CASP6 VEID inh inactive, S100A4 inh HTS inactive, RAD54 branch inactive, Xi reactivation inactive, AF4-AF9 inh inactive and RAD52 anneal inh inactive.
Screening C[C@@H]1CCCCO[C@@H](CN(C)CC2CC2)[C@H](C)CN([C@@H](C)CO)C(=O)c2cc(NC(=O)NC3CCCCC3)ccc2O1 returned CASP6 VEID inh inactive, S100A4 inh HTS inactive, RAD54 branch inactive, Xi reactivation inactive, AF4-AF9 inh inactive and RAD52 anneal inh inactive.
`O=C(O)c1cc(-c2ccc(-c3c(-c4ccc5c(c4)OCO5)noc3-c3ccsc3)cc2)nc2ccccc12` gave CASP6 VEID inh 37.1, S100A4 inh HTS inactive, RAD54 branch inactive, Xi reactivation inactive, AF4-AF9 inh inactive and RAD52 anneal inh inactive.
O=C(NC1CCCCCCC1)c1ccc(CNc2c(N3CCOCC3)c(=O)c2=O)cc1 was read as CASP6 VEID inh inactive, S100A4 inh HTS inactive, RAD54 branch inactive, Xi reactivation inactive, AF4-AF9 inh 39.5 and RAD52 anneal inh inactive.
For O=C(Nc1ccc(F)cc1)c1ccccc1NC(=O)C1CC=CCC1C(=O)O (stereo not given) the results were CASP6 VEID inh 37.3, S100A4 inh HTS inactive, RAD54 branch inactive, Xi reactivation inactive, AF4-AF9 inh inactive and RAD52 anneal inh inactive.
Screening CC(=O)N1CCN(C2=Nc3cccc4cccc2c34)CC1 returned RAD54 branch inactive.
C[C@@H]1CCCCO[C@@H](CN(C)S(=O)(=O)c2ccc(Cl)cc2)[C@H](C)CN([C@@H](C)CO)C(=O)c2cc(NC(=O)CCCN(C)C)ccc2O1 was read as CASP6 VEID inh inactive, S100A4 inh HTS inactive, RAD54 branch inactive, Xi reactivation inactive, AF4-AF9 inh inactive and RAD52 anneal inh inactive.
O=C(/C=C/c1ccco1)c1cccnc1 was read as CASP6 VEID inh 64.9, S100A4 inh HTS inactive, Xi reactivation inactive, AF4-AF9 inh inactive and RAD52 anneal inh inactive.
For Oc1ccc(COCc2ccccc2)c2cccnc12 the results were S100A4 inh HTS inactive, RAD54 branch inactive and AF4-AF9 inh 65.9.
